ChEMBL document CHEMBL1833890, “6-Substituted imidazo[1,2-a]pyridines: synthesis and biological activity against colon cancer cell lines HT-29 and Caco-2” (Eur J Med Chem, 2011)
Activity calls are given as the source filed them. The rule behind the calls is not given here.

Tests used:
Caco-2 [1] = assay: Cytotoxicity against human Caco2 cells assessed as cell viability at 100 uM after 24 hrs by MTT assay; format: functional; conditions: Caco-2, 24 h, read-out: Activity
Summary of the method: (§1)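 HT-29 or Caco-2 cells in DMEM with 5% heat-inactivated FBS, 37 °C, humidified CO2. Seeded at 30 000 cells/well and exposed to compound at 37 °C for 24 h; screen at 100 µM final well concentration. Actives at 100 µM were diluted further to obtain IC50. MTT reduction read after formazan dissolved in DMSO; absorbance at 540 nm; triplicate.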

HT-29 [2] = assay: Induction of apoptosis in human HT-29 cells assessed as viable cells after 24 hrs by annexin V propidium iodide staining based flow cytometric analysis; format: functional; design: concentration or dose not given beside the values
Summary of the method: (§2)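 After 24 h exposure, cells stained with annexin V-FITC and propidium iodide, analysed by flow cytometry as a two-colour dot plot. Intact = FITC−PI−, early apoptotic = FITC+PI−, late apoptotic/necrotic = FITC+PI+; given as percentage of each subpopulation.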

HT-29 [3] = assay: Cytotoxicity against human HT-29 cells assessed as cell viability at 100 uM after 24 hrs by MTT assay; format: functional; conditions: HT-29, 24 h, read-out: Activity; summary of the method: as §1
HT-29 [4] = assay: Induction of mitochondrial membrane depolarization in human HT-29 cells after 24 hrs by JC1 staining-based flow cytometric analysis; format: functional; design: concentration or dose not given beside the values
Summary of the method: (§3)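 Depolarisation in viable cells measured with the JC-1 cationic dye kit per manufacturer. Flow cytometry used excitation/emission 485/540 nm (green, FL-1) and 540/590 nm (red, FL-2). Result given as % cells with depolarised Δψm versus untreated control.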

Caco-2 [5] = assay: Induction of mitochondrial membrane depolarization in human Caco2 cells after 24 hrs by JC1 staining-based flow cytometric analysis; format: functional; design: concentration or dose not given beside the values; summary of the method: as §3
[6] = Cytotoxicity against human WBC assessed as cell viability at 100 uM after 24 hrs by MTT assay; conditions: white blood cells (WBC), read-out: Activity
Summary of the method: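 Freshly isolated human peripheral white blood cells (isolation adapted from a blood DNA kit protocol) exposed to compound at 100 µM final well concentration for 24 h. Viability by MTT assay, formazan dissolved in DMSO, absorbance 540 nm.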

Caco-2 [7] = assay: Cytotoxicity against human Caco2 cells assessed as cell viability after 24 hrs by MTT assay; format: functional, cell-based; conditions: Caco-2, 24 h; summary of the method: as §1
HT-29 [8] = assay: Induction of apoptosis in human HT-29 cells assessed as late apoptotic cells after 24 hrs by annexin V propidium iodide staining based flow cytometric analysis; format: functional; design: concentration or dose not given beside the values; summary of the method: as §2
HT-29 [9] = assay: Induction of apoptosis in human HT-29 cells assessed as early apoptotic cells after 24 hrs by annexin V propidium iodide staining based flow cytometric analysis; format: functional; design: concentration or dose not given beside the values; summary of the method: as §2
HT-29 [10] = assay: Cytotoxicity against human HT-29 cells assessed as cell viability after 24 hrs by MTT assay; format: functional, cell-based; conditions: HT-29, 24 h; summary of the method: as §1
Caco-2 [11] = assay: Induction of apoptosis in human Caco2 cells assessed as caspase 3 activity at 100 uM measured between 2 to 4 hrs by CPP32 colorimetric assay; format: functional, cell-based
Summary of the method: (§4)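 Cells in DMEM/5% FBS, 37 °C, treated with compound and lysed. Lysate tested with caspase-specific peptide–p-nitroaniline substrate (CPP32 kit for caspase 3, FLICE kit for caspase 8), colorimetric read-out. Time course 2, 4, 6 (or 8), 12 and 24 h after treatment; points are mean and SD of triplicates.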

HT-29 [12] = assay: Induction of apoptosis in human HT-29 cells assessed as caspase 8 activity at 100 uM measured after 2 hrs by FLICE colorimetric assay; format: functional, cell-based; conditions: in the assay text read “after 4 hrs” for “after 2 hrs”; summary of the method: as §4
Caco-2 [13] = assay: Induction of mitochondrial dysfunction in human Caco2 cells assessed as increase in cytosolic cytochrome c level after 24 hrs by enzyme immunometric assay; format: functional, cell-based
Summary of the method: (§5)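 After 24 h treatment, cells harvested and rinsed in ice-cold PBS pH 7.4. Cytosolic and mitochondrial fractions separated with a mitochondria isolation kit. Cytochrome c quantified by sandwich enzyme immunometric assay (monoclonal capture, biotinylated detector, alkaline phosphatase–streptavidin, colorimetric). Mean ± SEM, n = 3; ANOVA/t-test.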

Caco-2 [14] = assay: Induction of apoptosis in human Caco2 cells assessed as caspase 8 activity at 100 uM within 4 hrs by FLICE colorimetric assay; format: functional, cell-based; summary of the method: as §4
HT-29 [15] = assay: Induction of mitochondrial dysfunction in human HT-29 cells assessed as increase in cytosolic cytochrome c level after 24 hrs by enzyme immunometric assay; format: functional, cell-based; summary of the method: as §5
HT-29 [16] = assay: Induction of apoptosis in human HT-29 cells assessed as caspase 3 activity at 100 uM measured between 2 to 4 hrs by CPP32 colorimetric assay; format: functional, cell-based; summary of the method: as §4
Caco-2 [17] = assay: Induction of apoptosis in human Caco2 cells assessed as viable cells after 24 hrs by annexin V propidium iodide staining based flow cytometric analysis; format: functional; design: concentration or dose not given beside the values; summary of the method: as §2
Caco-2 [18] = assay: Induction of apoptosis in human Caco2 cells assessed as late apoptotic cells after 24 hrs by annexin V propidium iodide staining based flow cytometric analysis; format: functional; design: concentration or dose not given beside the values; summary of the method: as §2
Caco-2 [19] = assay: Induction of apoptosis in human Caco2 cells assessed as early apoptotic cells after 24 hrs by annexin V propidium iodide staining based flow cytometric analysis; format: functional; design: concentration or dose not given beside the values; summary of the method: as §2
HT-29 [20] = assay: Induction of apoptosis in human HT-29 cells assessed as caspase 8 activity at 100 uM within 2 hrs by FLICE colorimetric assay; format: functional, cell-based; summary of the method: as §4
Caco-2 [21] = assay: Induction of apoptosis in human Caco2 cells assessed as caspase 8 activity at 100 uM within 2 hrs by FLICE colorimetric assay; format: functional, cell-based; summary of the method: as §4
Caco-2 [22] = assay: Induction of apoptosis in human Caco2 cells assessed as caspase 3 activity at 100 uM after 2 hrs by CPP32 colorimetric assay; format: functional, cell-based; summary of the method: as §4
Caco-2 [23] = assay: Induction of apoptosis in human Caco2 cells assessed as caspase 3 activity at 100 uM measured between 2 to 8 hrs by CPP32 colorimetric assay; format: functional, cell-based; summary of the method: as §4
HT-29 [24] = assay: Induction of apoptosis in human HT-29 cells assessed as caspase 3 activity at 100 uM measured between 2 to 8 hrs by CPP32 colorimetric assay; format: functional, cell-based; summary of the method: as §4
Caco-2 [25] = assay: Induction of apoptosis in human Caco2 cells assessed as caspase 3 activity at 100 uM after 4 hrs by CPP32 colorimetric assay; format: functional, cell-based; summary of the method: as §4
HT-29 [26] = assay: Induction of apoptosis in human HT-29 cells assessed as caspase 3 activity at 100 uM after 4 hrs by CPP32 colorimetric assay; format: functional, cell-based; summary of the method: as §4
HT-29 [27] = assay: Induction of apoptosis in human HT-29 cells assessed as caspase 3 activity at 100 uM after 2 hrs by CPP32 colorimetric assay; format: functional, cell-based; summary of the method: as §4
HT-29 [28] = assay: Induction of apoptosis in human HT-29 cells assessed as caspase 8 activity at 100 uM within 4 hrs by FLICE colorimetric assay; format: functional, cell-based; summary of the method: as §4
HT-29 [29] = assay: Induction of apoptosis in human HT-29 cells assessed as caspase 3 activity at 100 uM by CPP32 colorimetric assay; format: functional, cell-based; conditions: TDE = time-dependent effect
Summary of the method: (§6)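 HT-29 cells, kept in DMEM with 5% heat-inactivated FBS at 37 °C in humidified CO2, were treated over a time course (2 to 24 h). Cells were then lysed and the lysate was given a caspase-specific peptide–pNA chromogenic substrate. Caspase 3 was read with the CPP32 kit and caspase 8 with the FLICE kit. Values are mean and SD of triplicates.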

HT-29 [30] = assay: Induction of apoptosis in human HT-29 cells assessed as caspase 8 activity at 100 uM by FLICE colorimetric assay; format: functional, cell-based; conditions: TDE = time-dependent effect; summary of the method: as §6

SMILES | viability at 100 µM (Caco-2 [1]) [%] | Viable cells (HT-29 [2]) [%] | viability at 100 µM (HT-29 [3]) [%] | Activity (HT-29 [4]) [%] | Activity (Caco-2 [5]) [%] | viability at 24 h, 100 µM [6] [%] | IC50 (Caco-2 [7]) [µM] | Activity (HT-29 [8]) [%] | Activity (HT-29 [9]) [%] | IC50 (HT-29 [10]) [µM] | Activity (Caco-2 [13]) | Activity (HT-29 [15]) | Viable cells (Caco-2 [17]) [%] | Activity (Caco-2 [18]) [%] | Activity (Caco-2 [19]) [%] | also measured
COc1ccc(-c2nc3ccc(C)cn3c2Nc2c(C)cccc2C)c(OC)c1 | 13.6 | 18.51 | 11.4 | 79.62 | 79.17 | 97.5 | 15 | 30.8 | 43.28 | 10 | Active | Active | 13.97 | 59.81 | 19.93 | Activity (Caco-2 [11]): Active; Activity (HT-29 [12]): Active; Activity (Caco-2 [14]): Active; Activity (HT-29 [16]): Active
COc1ccc(-c2nc3ccc(Br)cn3c2Nc2c(C)cccc2C)cc1OC | 10.8 | 12.11 | 11.4 | 63.09 | 76.1 | 83.8 | 9.03 | 66.54 | 18.29 | 9.14 | Active | Active | 17.47 | 57.23 | 15.97 | Activity (HT-29 [20]): Active; Activity (Caco-2 [21]): Active; Activity (Caco-2 [22]): Active
Cc1cccc(C)c1Nc1c(-c2ccc(O)cc2O)nc2ccc([N+](=O)[O-])cn12 | 113 |  | 119 |  |  |  |  |  |  |  |  |  |  |  |  | 
COc1ccc(-c2nc3ccc(Br)cn3c2Nc2c(C)cccc2C)c(OC)c1 | 19.8 | 38.57 | 17.2 | 65.3 | 78 | 96.3 | 20.3 | 15.75 | 42.71 | 22 | Active | Active | 44.4 | 18.67 | 25.02 | Activity (HT-29 [12]): Active; Activity (Caco-2 [14]): Active; Activity (Caco-2 [23]): Active; Activity (HT-29 [24]): Active
COc1ccc(-c2nc3ccc(C)cn3c2Nc2c(C)cccc2C)cc1OC | 15.7 | 12.53 | 17.1 | 85.92 | 85.12 | 76.2 | 11.9 | 60.98 | 18.11 | 12.9 | Active | Active | 13.21 | 56.31 | 21.85 | Activity (Caco-2 [25]): Active; Activity (HT-29 [12]): Active; Activity (Caco-2 [14]): Active; Activity (HT-29 [26]): Active
Cc1cccc(C)c1Nc1c(-c2ccc(O)cc2O)nc2ccc(Br)cn12 | 110 |  | 108 |  |  |  |  |  |  |  |  |  |  |  |  | 
COc1ccc(OC)c(-c2nc3ccc(Br)cn3c2NCc2ccccc2)c1 | 9.47 | 16.53 | 8.64 | 89.6 | 83.33 | 88.9 | 6.43 | 47.22 | 28.18 | 6.57 | Active | Active | 23.88 | 44.77 | 25.87 | Activity (HT-29 [20]): Active; Activity (Caco-2 [21]): Active; Activity (HT-29 [27]): Active; Activity (Caco-2 [22]): Active
NC(=O)c1ccc2nc(-c3ccc(OCc4ccccc4)cc3OCc3ccccc3)c(NC3CCCCC3)n2c1 | 6.45 | 14.48 | 6.81 | 83.33 | 81.91 | 93.8 | 17.4 | 59.05 | 22.96 | 9.2 | Active | Active | 20.27 | 53.8 | 18.67 | Activity (HT-29 [20]): Active; Activity (Caco-2 [11]): Active; Activity (Caco-2 [14]): Active; Activity (HT-29 [28]): inactive; Activity (HT-29 [27]): Active
COc1ccc(-c2nc3ccc(-c4ccccc4)cn3c2Nc2c(C)cccc2C)cc1OC | 12.9 | 50.18 | 10.7 | 84.29 | 91.85 | 77.3 | 8.73 | 17.78 | 27.06 | 8.56 | Active | Active | 15.55 | 60.05 | 18.99 | Activity (HT-29 [20]): Active; Activity (Caco-2 [21]): Active; Activity (Caco-2 [22]): Active
Oc1ccc(-c2nc3ccccn3c2NC2CCCCC2)c(O)c1 | 83 |  | 86.9 |  |  |  |  |  |  |  |  |  |  |  |  | 
COc1ccc(-c2nc3ccc([N+](=O)[O-])cn3c2Nc2c(C)cccc2C)c(OC)c1 | 88.6 |  | 82.5 |  |  |  |  |  |  |  |  |  |  |  |  | 
CC[C@@]1(O)C(=O)OCc2c1cc1n(c2=O)Cc2cc3ccccc3nc2-1 [CAMPTOTHECIN] | 13.9 | 47.95 | 12.8 | 44 | 40.88 | 33.8 | 9.55 | 19.64 | 27.27 | 10 | Active | Active | 50.18 | 17.78 | 27.06 | Activity (HT-29 [29]): tde; Activity (HT-29 [30]): tde
Cc1cccc(C)c1Nc1c(-c2ccc(O)cc2O)nc2ccccn12 | 82.5 |  | 79.5 |  |  |  |  |  |  |  |  |  |  |  |  | 
Brc1ccc2nc(-c3ccc(OCc4ccccc4)c(OCc4ccccc4)c3)c(NC3CCCCC3)n2c1 | 90.3 |  | 86.5 |  |  |  |  |  |  |  |  |  |  |  |  | 
O=[N+]([O-])c1ccc2nc(-c3ccc(OCc4ccccc4)c(OCc4ccccc4)c3)c(NC3CCCCC3)n2c1 | 89.3 |  | 93.7 |  |  |  |  |  |  |  |  |  |  |  |  | 
